From ChEMBL document CHEMBL4699650, “SAR Investigation and Discovery of Water-Soluble 1-Methyl-1,4-dihydroindeno[1,2-c]pyrazoles as Potent Tubulin Polymerization Inhibitors” (J Med Chem, 2020)
pIC50: −log10 of the molar value.

Assays:
[1] = system: HCT-116; assay: Antiproliferation activity against human HCT116 cells assessed as cell growth inhibition measured after 72 hrs by MTT assay; format: functional
Procedure, shortened: (§1)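 Cells grown in RPMI-1640 with 10% FBS at 37 °C, 5% CO2, seeded at 4−7 × 10³ cells/well and left to adhere overnight. Exposed to a range of concentrations for 72 h, then MTT (2.5 mg/mL stock) added for 4 h. Formazan dissolved in DMSO and absorbance read at 570 nm. GI50 taken as the concentration giving 50% growth inhibition, reported as mean ± SD of at least three independent experiments.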

[2] = system: HepG2; assay: Antitumor activity against human HepG2 cells xenografted in Balb/c mouse assessed as reduction in tumor volume administered orally as 0.5% MC suspension for 21 days relative to control; format: functional; set-up: scale not given: the % may be the effect or the level left; settings: time 21 day
[3] = system: A549; assay: Antiproliferation activity against human A549 cells assessed as cell growth inhibition measured after 72 hrs by MTT assay; format: functional; procedure, shortened: as §1
[4] = Inhibition of porcine brain tubulin polymerization measured every 60 sec for 60 mins in presence of GTP by fluorescence assay; set-up: species or system Sus scrofa
Procedure, shortened: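 Fluorescence kit assay using 2 mg/mL porcine brain tubulin with 2 mM MgCl₂, 0.5 mM EGTA, 1 mM GTP and 15% glycerol. Compound at various concentrations preincubated 1 min at 37 °C before adding the tubulin mix. Read at ex 355/em 460 nm every 60 s for 60 min. IC50 is the concentration giving 50% inhibition at 60 min; mean ± SD of ≥3 independent experiments.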

[5] = system: HepG2; assay: Antiproliferation activity against human HepG2 cells assessed as cell growth inhibition measured after 72 hrs by MTT assay; format: functional; procedure, shortened: as §1
[6] = Lipophilicity, log P of the compound in DMSO and n-octanol at pH 7.4 incubated for 10 hrs under stirred condition by HPLC analysis; format: physicochemical; settings: n-octanol / aqueous phase pH 7.4, pH 7.4
Procedure, shortened: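 Partition between n-octanol and water: mixture stirred at room temperature for 10 h, then left at 4 °C overnight. Each phase analysed separately by HPLC on a C18 column. Log P taken from the ratio of peak areas in n-octanol and water.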

[7] = Aqueous solubility of compound in DMSO at pH 7.4 by HPLC analysis; format: physicochemical; settings: aqueous medium
Procedure, shortened: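 Solubility measured at pH 7.4. DMSO stock (10 mg/mL) diluted in methanol to five levels to build an HPLC peak-area standard curve. Compound added to 1 mL buffer to make a saturated solution, and the peak area of that solution analysed by HPLC on a C18 column. Solubility calculated from the standard curve.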

Compound: CCOc1cccc(Nc2nn(C)c3c2Cc2cc(OCC)c(OCC(N)=O)cc2-3)c1
- GI50 [1]: 39.6 nM
- Activity [2]: 50%
- GI50 [3]: 23.2 nM
- pIC50 [4]: 5.39
- GI50 [5]: 8.6 nM
- logD at 10 h [6]: 3.18
- solubility [7]: < 5 µg/mL
